From ChEMBL document CHEMBL5661968, “Antitumor activity of ZSTK474, a new phosphatidylinositol 3-kinase inhibitor” (J Natl Cancer Inst, 2006) come the findings set out here.

Active and inactive are the calls of the source. The rule behind the calls is not given here.

The nature of data set [1]: Growth inhibition of human HBC5 cells measured after 48 hrs by sulforhodamine B assay. Format: functional. Put shortly: (§1)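 JFCR39 panel lines were grown in RPMI 1640 with 5% FBS, penicillin and streptomycin at 37 °C in 5% CO2. After 48 h of drug exposure, total cellular protein was measured by sulforhodamine B staining. GI50 was calculated by a previously described method.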
In general terms: In SRB staining, fixed cells bind dye roughly in proportion to their protein.

A further data set relates to MCF7. Put plainly: Growth inhibition of human MCF7 cells measured after 48 hrs by sulforhodamine B assay. The data set is classed as functional. Put shortly: as §1
The test system of a further data set is HCT-15. Briefly: Growth inhibition of human HCT-15 cells measured after 48 hrs by sulforhodamine B assay. The data set is classed as functional. A digest of the protocol:
as §1

The subject of another data set is NCI-H23. Put plainly: Growth inhibition of human NCI-H23 cells measured after 48 hrs by sulforhodamine B assay. The data set is classed as functional. A digest of the protocol: as §1
The test system of a further data set is NCI-H226. Briefly: Growth inhibition of human NCI-H226 cells measured after 48 hrs by sulforhodamine B assay. The data set is classed as functional. Put shortly: as §1
In the next data set the test system is NCI-H460. Briefly: Growth inhibition of human NCI-H460 cells measured after 48 hrs by sulforhodamine B assay. Format: functional. A digest of the protocol: as §1
The subject of another data set is DMS-273. Briefly: Growth inhibition of human DMS-273 cells measured after 48 hrs by sulforhodamine B assay. Format: functional. A digest of the protocol: as §1
The subject of the next data set is MKN-1. Briefly: Growth inhibition of human MKN-1 cells measured after 48 hrs by sulforhodamine B assay. The data set is classed as functional. Put shortly:
as §1

For another data set, the system named is DU-145. Put plainly: Growth inhibition of human DU-145 cells measured after 48 hrs by sulforhodamine B assay. The data set is classed as functional. Put shortly:
as §1

The next data set concerns OVCAR-3. Put plainly: Induction of apoptosis in human OVCAR-3 cells assessed as increase in apoptotic cells at 10 uM measured after 48 hrs by propidium iodide staining based flow cytometric analysis. The data set is classed as functional, cell-based. Put shortly:
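Cells harvested, washed in ice-cold PBS, fixed in 70% ethanol, washed twice in ice-cold PBS, treated with RNase A (500 μg/mL) at 37 °C for 1 h, stained with propidium iodide (25 μg/mL); DNA content read by flow cytometry.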
(In general: A flow cytometer gives signals particle by particle.)

The test system of data set [2] is A549. Put plainly: Inhibition of AKT in human A549 cells at 0.5 uM measured after 5 mins by Western blotting analysis. Format: cell-based. Background: Immunoblotting shows a protein as a band on a membrane.
Data set [3] concerns the target Glycogen synthase kinase-3 beta (Homo sapiens) (UniProt P49841). Put plainly: Inhibition of GSK-3beta phosphorylation at Ser9 residue in human A549 cells at 0.5 uM measured after 30 mins by Western blotting analysis. The data set is classed as cell-based.
The next data set has as its target Tuberin (Homo sapiens) (UniProt P49815). Put plainly: Inhibition of TSC-2 phosphorylation at ser-1462 residue in human A549 cells measured after 3 hrs by immunoblotting analysis. As to conditions: dose <= 2.0 µM. The data set is classed as cell-based. A digest of the protocol:
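A549 cells treated over 0 to 2.0 μM; lysed in 10 mM Tris–HCl pH 7.4, 50 mM NaCl, NaF, pyrophosphate, vanadate, EDTA, protease inhibitors, 0.5% NP-40, 0.1% SDS; proteins resolved by SDS-PAGE, blotted to PVDF, probed with phospho-specific antibodies, HRP secondary, ECL detection.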

Data set [4] in a line: Toxicity in nude mouse xenografted with human A549 cells assessed as change in body weight at 800 mg/kg, po administered on day 0 to 13 except for day 3 and 10 measured after 28 days (reference value: 14 %). The data set is classed as organism-based. As to conditions: in vivo, 672 h, time 28 day.
The target in data set [5] is Dual specificity mitogen-activated protein kinase kinase 2 (Homo sapiens) (UniProt P36507). Briefly: Inhibition of MEK2 phosphorylation at Ser-217/221 residues in human A549 cells measured after 3 hrs by immunoblotting analysis. As to conditions: dose <= 2.0 µM.
Sequence of Dual specificity mitogen-activated protein kinase kinase 2 (Homo sapiens) (P36507 whole entry): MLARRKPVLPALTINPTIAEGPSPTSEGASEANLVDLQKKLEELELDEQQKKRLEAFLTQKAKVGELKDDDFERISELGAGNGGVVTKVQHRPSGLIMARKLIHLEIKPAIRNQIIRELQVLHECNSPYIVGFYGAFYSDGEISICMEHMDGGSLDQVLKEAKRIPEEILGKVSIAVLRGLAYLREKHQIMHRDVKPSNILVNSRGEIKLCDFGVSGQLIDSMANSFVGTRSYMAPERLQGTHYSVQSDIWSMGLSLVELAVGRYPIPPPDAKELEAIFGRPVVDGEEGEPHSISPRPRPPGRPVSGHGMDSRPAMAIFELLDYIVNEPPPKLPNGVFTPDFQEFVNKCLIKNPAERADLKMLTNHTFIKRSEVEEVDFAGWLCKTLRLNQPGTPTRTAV
For data set [6], the target named is Mitogen-activated protein kinase 1 (Homo sapiens) (UniProt P28482). Briefly: Inhibition of ERK2 phosphorylation at Thr-202/Tyr-204 residues in human A549 cells measured after 3 hrs by immunoblotting analysis. The note with it: dose <= 2.0 µM.
Sequence of Mitogen-activated protein kinase 1 (Homo sapiens) (P28482 whole entry): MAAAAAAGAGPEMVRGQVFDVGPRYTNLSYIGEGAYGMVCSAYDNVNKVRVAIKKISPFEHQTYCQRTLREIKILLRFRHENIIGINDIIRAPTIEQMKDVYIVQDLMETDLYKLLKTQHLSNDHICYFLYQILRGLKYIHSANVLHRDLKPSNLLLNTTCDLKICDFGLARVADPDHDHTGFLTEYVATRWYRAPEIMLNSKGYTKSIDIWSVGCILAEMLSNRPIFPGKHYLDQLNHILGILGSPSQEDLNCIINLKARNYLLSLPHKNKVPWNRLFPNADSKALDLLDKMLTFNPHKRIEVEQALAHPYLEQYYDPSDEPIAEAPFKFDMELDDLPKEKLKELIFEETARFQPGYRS
For data set [7], the system named is A549. Briefly: Induction of cell cycle arrest in human A549 cells assessed as accumulation of cells at G1 phase at 10 uM incubated for 24 hrs by propidium iodide staining based flow cytometric analysis.

Sequence of Tuberin (Homo sapiens) (P49815 whole entry): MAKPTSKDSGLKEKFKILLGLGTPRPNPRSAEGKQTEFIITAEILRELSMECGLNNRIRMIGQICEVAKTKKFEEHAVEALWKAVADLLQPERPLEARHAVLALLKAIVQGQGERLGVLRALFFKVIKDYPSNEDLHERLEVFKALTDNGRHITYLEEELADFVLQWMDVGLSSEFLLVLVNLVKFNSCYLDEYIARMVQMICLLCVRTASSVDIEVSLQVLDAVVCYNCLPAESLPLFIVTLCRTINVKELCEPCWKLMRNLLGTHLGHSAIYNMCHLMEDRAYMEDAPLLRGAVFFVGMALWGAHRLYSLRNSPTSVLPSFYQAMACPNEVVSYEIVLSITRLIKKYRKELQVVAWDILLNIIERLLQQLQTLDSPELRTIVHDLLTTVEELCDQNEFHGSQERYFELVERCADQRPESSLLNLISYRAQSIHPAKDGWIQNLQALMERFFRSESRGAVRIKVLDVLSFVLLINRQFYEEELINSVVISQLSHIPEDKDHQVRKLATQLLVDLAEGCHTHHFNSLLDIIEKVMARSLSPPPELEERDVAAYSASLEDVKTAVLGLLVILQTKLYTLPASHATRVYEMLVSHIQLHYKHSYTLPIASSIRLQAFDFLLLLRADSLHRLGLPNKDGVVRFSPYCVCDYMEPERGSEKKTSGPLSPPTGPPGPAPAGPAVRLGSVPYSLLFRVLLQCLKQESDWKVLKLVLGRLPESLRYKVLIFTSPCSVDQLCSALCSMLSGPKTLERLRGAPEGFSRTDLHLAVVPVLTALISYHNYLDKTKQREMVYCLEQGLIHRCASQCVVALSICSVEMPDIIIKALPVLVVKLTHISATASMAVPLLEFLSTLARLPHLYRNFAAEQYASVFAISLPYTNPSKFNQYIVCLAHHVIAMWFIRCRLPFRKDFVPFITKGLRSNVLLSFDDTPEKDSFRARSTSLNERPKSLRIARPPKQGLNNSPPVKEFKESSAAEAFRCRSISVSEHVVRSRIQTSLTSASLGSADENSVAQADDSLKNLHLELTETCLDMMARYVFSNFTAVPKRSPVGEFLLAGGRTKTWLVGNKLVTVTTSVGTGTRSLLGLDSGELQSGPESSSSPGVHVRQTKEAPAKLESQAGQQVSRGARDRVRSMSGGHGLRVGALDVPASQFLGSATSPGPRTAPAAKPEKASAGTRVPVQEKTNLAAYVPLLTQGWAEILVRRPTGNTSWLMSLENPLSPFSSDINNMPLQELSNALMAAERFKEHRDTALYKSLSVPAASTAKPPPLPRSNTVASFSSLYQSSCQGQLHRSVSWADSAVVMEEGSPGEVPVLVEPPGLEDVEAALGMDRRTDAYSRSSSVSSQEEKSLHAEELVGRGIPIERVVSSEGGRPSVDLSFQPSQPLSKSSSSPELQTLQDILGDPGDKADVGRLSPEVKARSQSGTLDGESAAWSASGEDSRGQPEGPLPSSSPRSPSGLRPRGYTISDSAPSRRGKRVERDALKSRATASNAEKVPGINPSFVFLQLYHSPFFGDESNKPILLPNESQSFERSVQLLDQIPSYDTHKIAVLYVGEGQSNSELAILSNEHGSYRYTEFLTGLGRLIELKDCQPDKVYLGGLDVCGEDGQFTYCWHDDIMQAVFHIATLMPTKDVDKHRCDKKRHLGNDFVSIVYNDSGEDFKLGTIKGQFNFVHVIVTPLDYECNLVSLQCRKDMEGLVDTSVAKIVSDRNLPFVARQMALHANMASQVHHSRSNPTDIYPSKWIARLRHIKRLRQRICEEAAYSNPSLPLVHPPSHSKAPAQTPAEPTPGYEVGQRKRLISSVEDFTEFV
Sequence of Glycogen synthase kinase-3 beta (Homo sapiens) (P49841 whole entry, looked up): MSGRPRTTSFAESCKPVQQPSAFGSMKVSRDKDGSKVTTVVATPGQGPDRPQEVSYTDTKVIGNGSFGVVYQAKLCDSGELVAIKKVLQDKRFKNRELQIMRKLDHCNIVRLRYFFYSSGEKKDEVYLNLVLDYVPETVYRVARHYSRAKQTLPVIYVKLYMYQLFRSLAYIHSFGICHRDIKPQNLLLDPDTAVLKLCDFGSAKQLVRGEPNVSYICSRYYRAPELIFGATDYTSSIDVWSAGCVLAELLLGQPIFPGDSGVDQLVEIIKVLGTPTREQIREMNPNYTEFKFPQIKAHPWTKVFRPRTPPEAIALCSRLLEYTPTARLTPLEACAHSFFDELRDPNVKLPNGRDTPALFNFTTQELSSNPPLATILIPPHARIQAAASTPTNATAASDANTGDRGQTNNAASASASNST

The GI50 is the concentration that inhibits growth by half. Low readings indicate more potent growth inhibition, high ones less potent growth inhibition. In the case of `FC(F)c1nc2ccccc2n1-c1nc(N2CCOCC2)nc(N2CCOCC2)n1` [ZSTK-474], the concentration for 50% growth inhibition (GI50) is 28.2 nM in data set [1]; 45.7 nM with MCF7; 513 nM in the data set with HCT-15; 339 nM in the data set on NCI-H23; 120 nM in the data set on NCI-H226; 468 nM in the data set on NCI-H460. Moreover, the GI50 in the data set with DMS-273 is 224 nM; in the data set on MKN-1 it was 224 nM; in the data set with DU-145, 912 nM. Further, the result in the data set with OVCAR-3 and in the data set on A549 [7] was Active. For the same compound, the inhibition entry (in the data set with A549 [2]; in [5]; in [6]) was “inactive” throughout. For the same compound, the inhibition entry in data set [3] is “Active”. Moreover, the inhibition result on Tuberin (Homo sapiens) was “Dose-Dependent Effect”. Also, the Activity result in [4] is “Non-Toxic”.
